High-throughput results deposited in PubChem BioAssay by several laboratories.
STAT3 act-1: activators of IL-6 induced STAT3 signaling. actives 0.91% (n = 190,000). activation (% of control), % at 5.6 µM. AID 871. U3A cells, IL-6 STAT3-luciferase reporter, luminescence; 100% = signal with IL-6 EC80 alone;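 active means activation above the screen-wide mean of compound activation plus 3 SD, cut at about 130% in these data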
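Assay system – human STAT1-deficient U3A cells with stable STAT3-luciferase reporter · Also added – IL-6 (33 ng/mL) · Schedule – compound 1 h, then IL-6 6 h at 37 °C · Technique – reporter luminescence signal · Evaluation – % activation versus median of IL-6-stimulated wells · Benchmarks – IL-6-only wells as 100% reference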
APP 5'UTR act: activates APP 5'UTR luciferase reporter. AID 1276. actives 1% (n = 190,000). activation, % at 2 µM. SH-SY5Y APP 5'UTR luciferase reporter, luminescence; zero percent = DMSO vehicle wells;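 active means activation above a set limit, based on mean plus 3 SD of controls, cut at about 140% in these data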
STAT3 inh: inhibitors of IL-6 induced STAT3 signaling | U3A cells, IL-6 STAT3-luciferase reporter, luminescence; host cell line lacks STAT1 | actives 0.89% (n = 190,000) | inhibition, % at 5.5 µM;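 active means inhibition above the mean inhibition across all screened compounds plus 3 SD, cut at about 44% in these data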
NF-kB neuron act: raises NF-kB expression in human neuronal cells | fold change at 12.5 µM | AID 1239 | actives 1.6% (n = 190,000) | NF-kB reporter expression; hits give high values; in the data active means fold change above about 3.3
STAT1 act-1: activators of IFN-gamma induced STAT1 signaling | NIH 3T3 STAT1-luciferase reporter, luminescence; 100% = IFN-gamma alone, no compound | activation (% of control), % at 5.5 µM | actives 2.6% (n = 200,000) | AID 932;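 active means activation above the screen-wide mean activation plus 3 SD, cut at about 130% in these data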
STAT1 inh: STAT1 signaling inhibition | inhibition, % at 5.5 µM | actives 0.35% (n = 200,000) | NIH 3T3 STAT1-luciferase reporter, IFN-gamma, luminescence;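 active means inhibition above a set limit, the mean inhibition across all tested compounds plus 3 SD, cut at about 34% in these data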
STAT3 act-2: STAT3 activation, confirmation assay; shares compounds with STAT3 act-1; AID 1267; U3A STAT3-luciferase reporter, IL-6 potentiation, luminescence; U3A cells lack STAT1; 100 means same as IL-6 alone; actives 64% (n = 1,200); potentiation (% of control), % at 5.7 µM;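 active means percent activation of the STAT3 luciferase reporter above a set limit taken from the earlier primary screen, cut at about 130% in these data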
NFkB act STAT3ct: NF-kappaB activation in STAT3 activator counter-screen. actives 11% (n = 1,200). activation (% of control), % at 5.7 µM. human cells, NF-kappaB reporter activation. shares compounds with STAT3 act-1; in the data active means activation above about 120%;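 further: reporter induced by TNF-alpha stimulation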
STAT1 act-2: counter-screen for STAT3 activators: STAT1 activation; shares compounds with STAT3 act-1; NIH 3T3 STAT1-luciferase reporter, IFN-gamma, luminescence; activation (% of control), % at 5.7 µM; actives 13% (n = 1,200); AID 1318;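 active means activation above the solvent-only control well mean plus 3 SD, set per screening run, cut at about 120% in these data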
A number is an active result; . = inactive; / = not tested or not shown; ! = repeats disagree. This is a sample that favours compounds with a hit; in the whole collection about 4.9% have one here.

SMILES	STAT3 act-1	APP 5'UTR act	STAT3 inh	NF-kB neuron act	STAT1 act-1	STAT1 inh	STAT3 act-2	NFkB act STAT3ct	STAT1 act-2
O=C(c1ccc(NC(=S)NCc2ccco2)cc1)N1CCCCC1	.	.	.	.	.	.	/	/	/
Cc1ccc(C(=O)N2CCN3C(=O)c4ccccc4C23c2ccc(Cl)cc2)cc1 (configuration not stated)	559	.	.	.	.	.	487	126	.
Cc1ccsc1/C=C/c1ccc2cccc(O)c2n1	154	148	.	5	.	.	176	.	.
Cc1nn(-c2cc(Cl)ccc2Cl)c(C)c1C(=O)O	.	.	.	.	.	.	/	/	/
COC(=O)CCC(=O)Nc1ccc(C)cc1OC(=O)CCC(=O)OC	136	.	.	.	.	.	.	.	.
COc1ccc(Nc2c([N+](=O)[O-])ccc3c2=NC2(CCCCC2)N=3)cc1	.	.	.	/	.	.	/	/	/
Cc1ccc(NC(=O)CC2Nc3ccccc3NC2=O)cc1Cl (configuration not stated)	137.8	.	.	/	.	.	.	.	.
CS(=O)(=O)c1ccc(Sc2nc3ccccc3s2)c([N+](=O)[O-])c1	146.9	.	.	.	.	.	.	.	.
Cc1ccc(C)c(NC(=S)NCC(c2ccccc2)N(C)C)c1 (configuration not stated)	.	.	.	.	.	.	/	/	/
CC1SC(=Nc2ccccc2)N(S(=O)(=O)c2ccccc2)C1=O (configuration not stated)	.	.	.	.	.	.	/	/	/
Cc1cc(C=C2C(=O)c3ccccc3C2=O)c(C)n1-c1ccc(C(=O)O)cc1	.	.	.	.	.	.	/	/	/
CC(=O)c1c(-c2ccc(C)cc2)nc2c3ccccc3ccn12	142	.	.	.	.	.	143	.	.
O=c1oc2ccccc2c(O)c1/C=C1\C=Nc2ccccc21	161	.	.	.	.	.	152	.	.
Cc1nc2c(-c3ccc(Cl)cc3)cnn2c2c1CCC2	142	.	.	.	.	.	151	.	.
O=C(NN=C1c2ccccc2-c2ccccc21)c1cccc(Br)c1	.	.	.	.	.	.	/	/	/
CCOc1cc(-c2ccc(N)c(OCC)c2)ccc1N	155	.	.	.	.	.	136	.	.
CCOC(=O)C(C)n1nc(/C=C/c2ccc(OC)cc2)ccc1=O (configuration not stated)	.	.	.	.	.	.	/	/	/
CCOC(=O)c1cnn(-c2cc(C)c3ccccc3n2)c1N	170	.	.	.	.	.	173	.	.
CCCC(=O)Nc1nc(C)c(-c2csc(Nc3ccc(Cl)cc3)n2)s1	177	.	.	.	.	.	162	.	.
COCCn1c(C)cc(C2=NNC(=Nc3ccc(Cl)cc3Cl)SC2)c1C	.	.	.	.	.	.	/	/	/
CCOC(=O)c1[nH]c2ccccc2c1NC(=O)CC(C)(C)C	164.1	.	.	.	.	.	158.7	.	.
Cc1ccc(NC(=O)c2cc(Cl)nc3ccccc23)cc1	.	.	.	.	.	.	/	/	/
COc1ccc(-c2csc(NC(=O)CSc3nc(SC)ns3)n2)cc1	137.0	.	.	.	.	.	140.5	.	.
Cc1ccc(/C=N/Nc2cn[nH]c(=O)n2)o1	.	.	.	.	.	.	/	/	/
C/C(N)=C(/C#N)C(=O)CSc1nnc(COc2ccccc2Cl)o1	139	.	.	.	.	.	134	.	.
SMILES	STAT3 act-1	APP 5'UTR act	STAT3 inh	NF-kB neuron act	STAT1 act-1	STAT1 inh	STAT3 act-2	NFkB act STAT3ct	STAT1 act-2
CCOC(=O)c1ccc(S(=O)(=O)Nc2cc(C(=O)O)ccc2Cl)cc1	.	.	.	.	.	.	/	/	/
CCC(C)C(=O)Nc1nc(C)c(-c2csc(Nc3ccc(Cl)cc3)n2)s1 (configuration not stated)	139	.	.	.	.	.	.	.	.
CCOC(=O)c1cnn(-c2ncnc3sc4c(c23)CCC4)c1N	148	.	.	.	.	.	149	.	.
Oc1ccc2ccccc2c1CNc1cnc2ccccc2c1	146.3	/	.	.	.	.	133.3	.	.
COc1ccc(N=Cc2sc3ccccc3c2Cl)cc1	137	.	.	.	.	.	.	.	132
COc1ccc(N=C2C(=Nc3ccc(OC)cc3)N(c3ccc(OC)cc3)C(=S)N2C(=O)c2ccc(OC)cc2)cc1	.	.	.	.	.	.	/	/	/
O=C1N(c2ccccc2)C[C@@H]2C[C@@H](c3cc4ccccc4o3)N3CCC[C@@]123	140.8	.	.	.	.	.	156.5	.	.
O=C(NC(=S)Nc1nc2c(s1)CCCC2)c1ccccc1	148	191	.	.	.	.	206	142	200
N#C/C(=C\c1ccc([N+](=O)[O-])o1)C(=O)Nc1ccc(F)cc1	.	.	.	.	.	.	/	/	/
CCCN=C(C)c1c(-c2ccccc2)[nH]n(-c2nc3ccccc3s2)c1=O	.	.	.	.	.	.	/	/	/
Cc1ccc(NC(=O)C2=C(O)CCn3c2nc2ccccc23)cc1	149	.	.	.	.	.	.	.	.
C=CCc1c(NCCO)nc(C)[nH]c1=O	.	.	.	.	.	.	/	/	/
Nc1ccc(C2=Nc3cccc4cccc(c34)N2)cc1	158.1	.	.	.	.	.	162.5	.	.
N/C(=N\OC(=O)c1ccc(Cl)cc1)c1cccnc1	.	.	.	.	.	.	/	/	/
O=c1[nH]nc(Cc2ccc3ccccc3n2)c2ccccc12	147	.	.	.	.	.	.	.	.
CCOC(=O)CSc1nc2cc(C)cc(C)c2cc1C#N	.	.	.	.	.	.	/	/	/
O=C(Nc1ccc2c(c1)OCO2)c1cnc2n(c1=O)CCS2	.	.	.	.	.	.	/	/	/
CCCCOc1ccc(C2C(C(=O)c3ccc(C)o3)=C(O)C(=O)N2CC2CCCO2)cc1 (configuration not stated)	.	.	.	.	.	.	/	/	/
COc1ccc(C2c3[nH]c4ccccc4c3CCN2C(=O)c2cn3ccccc3n2)c(F)c1 (configuration not stated)	161	.	.	.	.	.	159	.	.
COc1ccc(S(=O)(=O)N2CCN(Cc3ccccc3)CC2)cc1	137.7	.	.	.	.	.	.	.	.
CC(C)Cn1c(N)c(C(=O)COC(=O)c2ccc([N+](=O)[O-])o2)c(=O)n(C)c1=O	.	.	.	.	.	.	/	/	/
